Test results: paper PMC7982429 (Acta Pharmaceutica Sinica. B, 2020)
“And” between values parts separate entries of the source, which are not always exact repeats. Identical values can stand only once. Like-named read-outs stand apart in the source and are kept apart here.

Columns and labels:
FGFR1 = FGFR1 (Homo sapiens, UniProt P11362); test: Kinase inhibition assay; format: biochemical; details: for inhibition at 0.1 µM / inhibition at 0.01 µM / inhibition at 1 µM: read-out: FGFR1 inhibition rate (%)
SNU16 cancer cell lines = test: Cell proliferation assay; format: cell-based
[1] = Whole blood stability assay; format: in vitro ADME, BALB/c nude mice; details: BALB/c nude, mouse, fresh whole blood
Method in brief: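 Fresh BALB/c nude mouse blood was prewarmed 10 min at 37 °C, then spiked with test compound from a DMSO working solution. Aliquots taken at 0, 0.5, 1, 2 and 5 h were quenched with acetonitrile, centrifuged, and the supernatant diluted in acetonitrile/water. Remaining parent was quantified by UPLC–MS/MS (MRM). GSH adduct was monitored in negative-mode MRM (product ion m/z 272). Triplicates.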

KG1 cells = test: Cell proliferation assay, KG1; format: cell-based; details: read-out: KG1 IC50; FGFR1OP2-FGFR1 (FGFR1-translocated)
H1581 cells = test: Cell proliferation assay, H1581; format: cell-based; details: read-out: H1581 IC50; FGFR1 amplification
UMUC14 cells = test: Cell proliferation assay, UMUC14; format: cell-based; details: read-out: UMUC14 IC50; FGFR3 mutation
BaF3/TEL-FGFR1 cell = test: Cell proliferation assay, BaF3/TEL-FGFR1; format: cell-based; details: read-out: BaF3/TEL-FGFR1 IC50
BaF3/TEL-KDR cell = test: Cell proliferation assay, BaF3/TEL-KDR; format: cell-based; details: read-out: BaF3/TEL-KDR IC50
NCI-H1581 xenograft = test: In vivo antitumor activity, NCI-H1581 xenograft mouse model; set-up: species or system nude mice (BALB/c); details: 12.5 mg/kg, 20 days
[2] = Homo sapiens, SNU-16, read-out: SNU16 IC50

Chain of FGFR1 (P11362 22-822): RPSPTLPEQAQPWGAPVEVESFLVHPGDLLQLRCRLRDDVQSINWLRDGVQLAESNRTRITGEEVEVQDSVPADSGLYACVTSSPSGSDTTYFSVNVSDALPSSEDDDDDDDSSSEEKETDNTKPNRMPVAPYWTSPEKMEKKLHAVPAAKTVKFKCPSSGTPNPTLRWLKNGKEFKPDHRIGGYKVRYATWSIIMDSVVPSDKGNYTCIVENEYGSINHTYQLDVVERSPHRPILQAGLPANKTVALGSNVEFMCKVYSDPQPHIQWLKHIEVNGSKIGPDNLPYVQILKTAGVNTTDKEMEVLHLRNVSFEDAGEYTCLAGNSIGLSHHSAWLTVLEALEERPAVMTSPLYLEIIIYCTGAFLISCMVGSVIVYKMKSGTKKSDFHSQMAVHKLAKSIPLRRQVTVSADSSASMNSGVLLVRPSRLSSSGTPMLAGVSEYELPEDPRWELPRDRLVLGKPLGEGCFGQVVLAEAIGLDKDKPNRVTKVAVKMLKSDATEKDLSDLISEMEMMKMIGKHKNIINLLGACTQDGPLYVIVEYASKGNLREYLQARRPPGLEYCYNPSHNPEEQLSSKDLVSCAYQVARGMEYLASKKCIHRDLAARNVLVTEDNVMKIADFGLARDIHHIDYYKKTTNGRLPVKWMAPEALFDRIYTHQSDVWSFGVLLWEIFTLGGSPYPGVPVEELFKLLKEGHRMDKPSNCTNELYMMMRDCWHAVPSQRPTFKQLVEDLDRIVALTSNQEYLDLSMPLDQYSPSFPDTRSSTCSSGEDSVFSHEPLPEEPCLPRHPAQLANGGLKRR

Q: For `Cc1c(-c2c3c(N)n[nH]c(=O)c3nn2-c2ccccc2)oc2c(Cl)cccc12` [Compound 8p], which inhibition at 0.1 µM (FGFR1) is on record?
A: The inhibition at 0.1 µM was 38.1%.

Q: Which IC50 (SNU16 cancer cell lines; [2]) does the source give for `C=CC(=O)Nc1cccc(-n2nc3c(=O)[nH]nc(N)c3c2-c2oc3ccc(C)cc3c2C)c1` [Compound 10l] here?
A: Its IC50 is 660 ± 322 nM.

Q: With `Cc1c(-c2c3c(N)n[nH]c(=O)c3nn2-c2ccccc2)oc2ccc(Cl)cc12` [Compound 8j] as the compound, how does the IC50 (FGFR1) read?
A: Its IC50 is 56.4 ± 15.8 nM.

Q: Which inhibition at 0.01 µM (FGFR1) does the source give for `Nc1n[nH]c(=O)c2nn(-c3ccccc3)c(-c3ccco3)c12` [Compound 6] here?
A: The inhibition at 0.01 µM was 18.6%.

Q: And the inhibition at 0.1 µM (FGFR1)?
A: Its inhibition at 0.1 µM is 19.6%.

Q: And the inhibition at 1 µM (FGFR1)?
A: Its inhibition at 1 µM is 22.9%.

Q: For `C/C=C/C(=O)Nc1ccc(-n2nc3c(=O)[nH]nc(N)c3c2-c2oc3ccc(C)cc3c2C)cc1` [Compound 10b], which half-life at 1 μmol/L [1] is on record?
A: The half-life at 1 μmol/L was 71.2 h.

Q: For `COc1ccc2oc(-c3c4c(N)n[nH]c(=O)c4nn3-c3ccccc3)c(C)c2c1` [Compound 8f], which IC50 (FGFR1) is on record?
A: The IC50 was 77.5 ± 14.7 nM.

Q: Which inhibition at 0.01 µM (FGFR1) does the source give for `Nc1n[nH]c(=O)c2nn(-c3ccccc3)c(-c3ccccc3)c12` [Compound 7] here?
A: Its inhibition at 0.01 µM is 22.9%.

Q: And the inhibition at 0.1 µM (FGFR1)?
A: Its inhibition at 0.1 µM is 20.4%.

Q: And the inhibition at 1 µM (FGFR1)?
A: The inhibition at 1 µM was 19.9%.

Q: Which results are given for `Cc1c(-c2c3c(N)n[nH]c(=O)c3nn2-c2ccccc2)oc2ccc(Br)cc12` [Compound 8m]?
A: IC50 (FGFR1): 66.8 ± 16.5 nM; IC50 (SNU16 cancer cell lines; [2]): > 1000 nM

Q: What does the source list for `CCCCNc1cc(F)c(-n2nc3c(=O)[nH]nc(N)c3c2-c2oc3ccc(C)cc3c2C)c(F)c1` [Compound 9z]?
A: inhibition at 0.1 µM (FGFR1): 73.9%; IC50 (SNU16 cancer cell lines; [2]): > 1000 nM

Q: Which IC50 (FGFR1) does the source give for `Cc1ccc2oc(-c3c4c(N)n[nH]c(=O)c4nn3-c3ccc(CNC(=O)OCc4ccccc4)cc3)c(C)c2c1` [Compound 9m] here?
A: The IC50 was 13.8 ± 1.3 nM.

Q: With `CC(=O)Nc1ccc(-n2nc3c(=O)[nH]nc(N)c3c2-c2oc3ccc(C)cc3c2C)cc1` [Compound 9j] as the compound, how does the inhibition at 0.1 µM (FGFR1) read?
A: The inhibition at 0.1 µM was 76.4%.

Q: For `CCC(=O)Nc1ccc(-n2nc3c(=O)[nH]nc(N)c3c2-c2oc3ccc(C)cc3c2C)cc1` [Compound 9o], which inhibition at 0.1 µM (FGFR1) is on record?
A: The inhibition at 0.1 µM was 66.2%.

Q: What does the source list for AZD4547?
A: IC50 (SNU16 cancer cell lines; read-out: SNU16 IC50, FGFR2 amplification SNU16 cell line): 3.7 nM and 5 nM; IC50 (KG1 cells): 3.7 ± 0.6 nM; IC50 (H1581 cells): 59.8 ± 8.1 nM; IC50 (UMUC14 cells): 6.4 ± 1.3 nM; IC50 (BaF3/TEL-FGFR1 cell): 0.5 nM; IC50 (BaF3/TEL-KDR cell): 417 ± 10 nM; TGI (tumor weight inhibition rate at the treatment endpoint) (NCI-H1581 xenograft): 65.6%

Q: With `Cc1c(-c2c3c(N)n[nH]c(=O)c3nn2-c2ccccc2)oc2cc(Cl)ccc12` [Compound 8i] as the compound, how does the inhibition at 0.1 µM (FGFR1) read?
A: The inhibition at 0.1 µM was 64.2%.

Q: What about the inhibition at 1 µM (SNU16 cancer cell lines; Homo sapiens, SNU-16, read-out: SNU16 proliferation inhibition) of the same compound?
A: Its inhibition at 1 µM is 49.7%.

Q: With `Cc1ccc2oc(-c3c4c(N)n[nH]c(=O)c4nn3Cc3ccc([N+](=O)[O-])cc3)c(C)c2c1` [Compound 9w] as the compound, how does the inhibition at 0.1 µM (FGFR1) read?
A: The inhibition at 0.1 µM was 16.9%.

Q: With `COc1ccc2c(C)c(-c3c4c(N)n[nH]c(=O)c4nn3-c3ccccc3)oc2c1` [Compound 8d] as the compound, how does the IC50 (FGFR1) read?
A: The IC50 was 67.7 ± 3.9 nM.
